The nature of data set [1]: Acute toxicity in ip dosed albino mouse after 24 hrs. The data set is classed as organism-based. Conditions: in vivo. The essentials:
(§1)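 Groups of six albino mice (20–25 g), fasted overnight, dosed once orally or intraperitoneally at 100 to 1000 mg kg^-1 body weight. Observed for 24 h for mortality and signs of acute toxicity (altered motor activity, tremors, convulsion, sedation, lacrimation). LD50 cut-off set at the highest dose tested, 1000 mg kg^-1.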

Data set [2] can be described thus: Acute toxicity in po dosed albino mouse after 24 hrs. Format: organism-based. Particulars: in vivo. The essentials:
as §1

The subject of data set [3] is Rattus norvegicus. As to the kind of experiment: Gastrointestinal toxicity in Wistar rat assessed as ulcerogenic effect at 10 mg/kg, po administered twice at 2 hrs interval after 4 hrs. Details: dose 10 mg/kg, route oral. The data set is classed as organism-based. Particulars: in vivo. The procedure, abridged:
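Male Wistar rats fasted 36 h, then given indomethacin suspended in 1% CMC orally at 2 × 10 mg/kg, 2 h apart. Animals killed after 4 h and the stomach examined for lesions; ulcer index recorded.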

Data set [4] deals with Mus musculus. In words: Analgesic activity in albino mouse assessed as inhibition of acetic acid-induced writhing at 10 mg/kg, po. The data set is classed as functional. The essentials: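 Acetic acid writhing test: 0.6% acetic acid at 0.1 ml/10 g given intraperitoneally to albino mice of both sexes (18–22 g). Compounds given orally at 10 mg/kg as a suspension in 5% carboxymethyl cellulose. Indomethacin 10 mg/kg was the reference under the same conditions.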
For orientation: An intraperitoneal irritant provokes the stretching counted in writhing tests.

Data set [5] relates to Rattus norvegicus. As to the kind of experiment: Antiinflammatory activity in Wistar rat assessed as inhibition of formalin-induced paw oedema volume at 10 mg/kg, po administered 30 mins before formalin challenge after 1 hr relative to control. Format: functional. The essentials: (§2)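 Reference arm of the formalin paw-oedema test: oral dose of 10 mg/kg, 30 min before 3.5% formalin, in groups of six Wistar rats of either sex. Paw volume read by mercury-displacement plethysmograph at 0 to 5 h. Percent inhibition versus 2% CMC vehicle controls.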

In data set [6] the test system is Rattus norvegicus. In words: Antiinflammatory activity in Wistar rat assessed as inhibition of formalin-induced paw oedema volume at 10 mg/kg, po administered 30 mins before formalin challenge after 2 hrs relative to control. Format: functional. The essentials: as §2
For data set [7], the system named is Rattus norvegicus. As to the kind of experiment: Antiinflammatory activity in Wistar rat assessed as inhibition of formalin-induced paw oedema volume at 10 mg/kg, po administered 30 mins before formalin challenge after 3 hrs relative to control. Format: functional. The essentials:
as §2

Data set [8] concerns Rattus norvegicus. As to the kind of experiment: Antiinflammatory activity in Wistar rat assessed as inhibition of formalin-induced paw oedema volume at 10 mg/kg, po administered 30 mins before formalin challenge after 4 hrs relative to control. The data set is classed as functional. The essentials:
as §2

Data set [9] concerns Rattus norvegicus. As to the kind of experiment: Antiinflammatory activity in Wistar rat assessed as inhibition of formalin-induced paw oedema volume at 10 mg/kg, po administered 30 mins before formalin challenge after 5 hrs relative to control. Format: functional. The essentials: as §2
In data set [10] the test system is Escherichia coli. In words: Antibacterial activity against Escherichia coli at 100 ug/mL after 48 hrs by cup-plate method. The data set is classed as functional.
Data set [11] concerns Escherichia coli. As to the kind of experiment: Antibacterial activity against Escherichia coli at 50 ug/mL after 48 hrs by cup-plate method. Format: functional.
Data set [12] concerns Escherichia coli. As to the kind of experiment: Antibacterial activity against Escherichia coli at 25 ug/mL after 48 hrs by cup-plate method. The data set is classed as functional.
Data set [13] has as its system Bacillus. In words: Antibacterial activity against […] at 100 ug/mL after 48 hrs by cup-plate method. The data set is classed as functional.
The subject of data set [14] is Bacillus. As to the kind of experiment: Antibacterial activity against […] at 50 ug/mL after 48 hrs by cup-plate method. Format: functional.
The subject of data set [15] is Bacillus. In words: Antibacterial activity against […] at 25 ug/mL after 48 hrs by cup-plate method. Format: functional.
Data set [16] has as its system Aspergillus niger. As to the kind of experiment: Antifungal activity against Aspergillus niger at 100 ug/mL after 48 hrs by cup-plate method. Format: functional.
The test system of data set [17] is Aspergillus niger. As to the kind of experiment: Antifungal activity against Aspergillus niger at 50 ug/mL after 48 hrs by cup-plate method. Format: functional.
Data set [18] relates to Aspergillus niger. As to the kind of experiment: Antifungal activity against Aspergillus niger at 25 ug/mL after 48 hrs by cup-plate method. Format: functional.
The subject of data set [19] is Macrophomina phaseolina. In words: Antifungal activity against Rhizoctonia bataticola at 100 ug/mL after 48 hrs by cup-plate method. Format: functional.
Data set [20] relates to Macrophomina phaseolina. As to the kind of experiment: Antifungal activity against Rhizoctonia bataticola at 50 ug/mL after 48 hrs by cup-plate method. The data set is classed as functional.
Data set [21] relates to Macrophomina phaseolina. As to the kind of experiment: Antifungal activity against Rhizoctonia bataticola at 25 ug/mL after 48 hrs by cup-plate method. Format: functional.
Data set [22] relates to Rattus norvegicus. As to the kind of experiment: Gastrointestinal toxicity in Wistar rat assessed as ulcerogenic effect at 400 mg/kg, po administered twice at 2 hrs interval after 4 hrs. The data set is classed as organism-based. Details: dose 400 mg/kg, route oral. Conditions: in vivo. The essentials:
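Male Wistar rats fasted 36 h, then given 400 mg/kg orally twice, 2 h apart. Animals killed 4 h later and the stomach examined for lesions; ulcer index recorded.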

Data set [23] deals with Rattus norvegicus. In words: Antiinflammatory activity in Wistar rat assessed as inhibition of formalin-induced paw oedema volume at 100 mg/kg, po administered 30 mins before formalin challenge after 1 hr relative to control. Format: functional. The procedure, abridged:
(§3)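 Oral dosing at 100 mg/kg as a 2% CMC suspension, 30 min before injecting 3.5% formalin into the paw. Groups of six Wistar rats of either sex. Paw volume read by mercury-displacement plethysmograph at 0 h (right after formalin) and at 1, 2, 3, 4 and 5 h. Percent inhibition versus plain 2% CMC controls; SEM reported.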

Data set [24] relates to Rattus norvegicus. In words: Antiinflammatory activity in Wistar rat assessed as inhibition of formalin-induced paw oedema volume at 100 mg/kg, po administered 30 mins before formalin challenge after 2 hrs relative to control. Format: functional. The procedure, abridged: as §3
The subject of data set [25] is Rattus norvegicus. As to the kind of experiment: Antiinflammatory activity in Wistar rat assessed as inhibition of formalin-induced paw oedema volume at 100 mg/kg, po administered 30 mins before formalin challenge after 3 hrs relative to control. Format: functional. The essentials: as §3
For data set [26], the system named is Rattus norvegicus. In words: Antiinflammatory activity in Wistar rat assessed as inhibition of formalin-induced paw oedema volume at 100 mg/kg, po administered 30 mins before formalin challenge after 4 hrs relative to control. The data set is classed as functional. The essentials:
as §3

The test system of data set [27] is Rattus norvegicus. As to the kind of experiment: Antiinflammatory activity in Wistar rat assessed as inhibition of formalin-induced paw oedema volume at 100 mg/kg, po administered 30 mins before formalin challenge after 5 hrs relative to control. Format: functional. The procedure, abridged: as §3

Structures are written as SMILES.

Consider two molecules from ChEMBL document CHEMBL1140196, “Synthesis and biological activities of some new fluorinated coumarins and 1-aza coumarins” (Eur J Med Chem, 2008).

One may read the LD50 as the dose at which mortality reaches 50%. A higher LD50 goes with lower toxicity. Usually inhibition in vivo stands for the percentage by which the read-out fell short of the control. As usually defined, the inhibition is the relative decrease from the control value, in per cent.

In the case of `COc1ccc2c(c1)c(CC(=O)O)c(C)n2C(=O)c1ccc(Cl)cc1` [INDOMETHACIN], the LD50 at 24 h in data set [1] stood at 15 mg/kg; in data set [2], 25 mg/kg. In addition, the UI in [3] was 185.14. Further, the inhibition in vivo at 10 mg/kg in data set [4] is 46.2%; in data set [5], 35%; in [6] it was 43%; in data set [7], 75%; in data set [8] it was 76%; in data set [9], 85%.

As to `O=c1cc(CNc2ccc(F)cc2)c2cc(Cl)ccc2[nH]1`, the inhibition at 100 µg/mL in data set [10] stood at 70%; in data set [13], 76%; in [16] it was 77%; in [19], 75%. Further, the inhibition at 50 µg/mL in data set [11] was found to be 50%; in data set [14], 41%; in data set [17], 47%; in data set [20], 56%. The inhibition at 25 µg/mL in data set [12] is 26%; in data set [15], 22%; in data set [18] it was 35%; in data set [21], 44%. In addition, the results for the zone of inhibition at 25 µg/mL in [12] (read-out: IZ), in data set [15] (read-out: IZ) and in [18] (read-out: IZ) were 60 mm, 52 mm and 70 mm, respectively. For the same molecule, the 50% lethal dose (LD50) at 24 h in data set [1] was greater than 700 mg/kg; in [2], greater than 1000 mg/kg. In addition, in [22], the UI is listed as 58.57. The inhibition in vivo at 10 mg/kg in data set [4] stood at 7.99%. The inhibition in vivo at 100 mg/kg in data set [23] was determined as 9%; in [24], 12%; in data set [25] it was 46%; in [26], 59%; in data set [27], 77%.
